{
  "source": "paper PMC8751737",
  "about": "(International journal of pharmaceutics, 2021)",
  "key": {"BT474 [1]": {"test_system": "BT474", "test": "Antiproliferative activity, CellTiter-Glo assay", "assay_type": "cell-based, human", "conditions": "read-out: IC50 (72 Hours) BT474, 72 h incubation, triplicate", "outline": "(§1)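 Cells were plated in 96-well plates and held 24 h at 37 °C in 5% CO2. Media with 10% FBS, 1% penicillin-streptomycin and 1% insulin were RPMI-1640 for BT474, EMEM for Calu-3 and Fibroblast Basal Medium for HLFs. Test compound or liposome was added at 0.001–100 μM for 72 h. Cells were PBS-washed before CellTiter-Glo luminescence. Triplicate runs; IC50 from dose-response plot.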"}, "MCF-7 spheroids": {"test_system": "MCF-7 spheroids", "test": "In vitro tumor growth inhibition in 3D tumor spheroids", "assay_type": "cell-based, human", "conditions": "3 μM, 5 days", "outline": "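MCF-7 cells (40 μL at 125 cells/μL) grown as hanging-drop spheroids at 37 °C, 5% CO2, humidified, until about 100–200 μm, then moved to round-bottom 96-well plates (day zero). Treated with test compound at 3 μM, with untreated controls. Imaged for five consecutive days under a 4× objective, and volume calculated as 0.5 × length × width².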"}, "MCF-7 3D tumor spheroids": {"test_system": "MCF-7 3D tumor spheroids", "test": "Antiproliferative activity in multicellular 3D tumor spheroid", "assay_type": "cell-based, human", "conditions": "read-out: 3D tumor spheroid IC50 (72 Hours) MCF-7, hanging drop spheroids, CellTiter-Glo 3D, mean ± SD, n=3", "outline": "(§2)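 Hanging-drop spheroids seeded at 500 cells/μL in 40 μL of medium and formed over 24 h at 37 °C, 5% CO2, humidified. Spheroids moved to round-bottom 96-well plates in serum-free medium and treated with test compound at 0.01–100 μM for 72 h at 37 °C. Viability read by CellTiter-Glo 3D luminescence, and IC50 derived from the dose-response.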"}, "Calu-3 [2]": {"test_system": "Calu-3", "test": "Apoptosis study", "assay_type": "cell-based, human", "conditions": "Calu-3, 3 μM, 12 h, annexin V-FITC/PI, n=3", "outline": "(§3)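 Cells were seeded at 2×10⁵ cells/mL in flasks and cultured 24 h. At 70% confluence they were exposed to 3 μM test compound in serum-free medium for 12 h. Cells were then trypsinized, washed in ice-cold PBS and resuspended in binding buffer at 2.5×10⁶ cells/mL. Staining with annexin V-FITC plus propidium iodide ran 15 min before flow cytometry.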"}, "Calu-3 bearing nude mice [3]": {"test_system": "Calu-3 bearing nude mice", "test": "Toxicity study", "assay_type": "in vivo, BALB/c nude mice", "outline": "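Same Calu-3 xenograft nude mice and intravenous dosing every four days, with a PBS control group. Body weight was recorded every four days during the efficacy study. At termination (38 days), heart, liver, spleen, kidney and lung tumor were formalin-fixed and paraffin-embedded. Sections of 5 μm were H&E-stained and examined microscopically by a toxicologist.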"}, "[4]": {"test_system": "non-cancerous lung fibroblast cells (HLFs)", "test": "Antiproliferative activity, CellTiter-Glo assay", "assay_type": "cell-based, human", "conditions": "read-out: IC50 (72 Hours) HLFs, 72 h incubation, triplicate", "outline": "as §1"}, "BT474 3D tumor spheroids": {"test_system": "BT474 3D tumor spheroids", "test": "Antiproliferative activity in multicellular 3D tumor spheroid", "assay_type": "cell-based, human", "conditions": "read-out: 3D tumor spheroid IC50 (72 Hours) BT474, hanging drop spheroids, CellTiter-Glo 3D, mean ± SD, n=3", "outline": "as §2"}, "BT474 [5]": {"test_system": "BT474", "test": "Apoptosis study", "assay_type": "cell-based, human", "conditions": "BT474, 3 μM, 12 h, annexin V-FITC/PI, n=3", "outline": "as §3"}, "Calu-3 [6]": {"test_system": "Calu-3", "test": "Antiproliferative activity, CellTiter-Glo assay", "assay_type": "cell-based, human", "conditions": "read-out: IC50 (72 Hours) Calu-3, 72 h incubation, triplicate", "outline": "as §1"}, "Calu-3 bearing nude mice [7]": {"test_system": "Calu-3 bearing nude mice", "test": "In vivo antitumor activity", "design": "species or system BALB/c nude mice", "conditions": "intravenous, Dox-equivalent dose 6 mg kg−1 every four days, mean ± SD, n=5", "outline": "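Male and female BALB/c nude mice (22–35 g) received 1×10⁷ Calu-3 cells in 100 μL culture medium subcutaneously in the right back. At 30–50 mm³ tumors, mice were randomized (n = 5/group). Dosing was intravenous every four days, with PBS as control. Tumor volume was measured every four days. Mice were killed at 38 days and tumors weighed.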"}, "[8]": {"test_system": "Calu-3 3D tumor spheroids", "test": "Antiproliferative activity in multicellular 3D tumor spheroid", "assay_type": "cell-based, human", "conditions": "read-out: 3D tumor spheroid IC50 (72 Hours) Calu-3, hanging drop spheroids, CellTiter-Glo 3D, mean ± SD, n=3", "outline": "as §2"}},
  "data": [
    {"smiles": "COc1cccc2c1C(=O)c1c(O)c3c(c(O)c1C2=O)C[C@@](O)(C(=O)CO)C[C@@H]3O[C@H]1C[C@H](N)[C@H](O)[C@H](C)O1", "note": "[Free Dox, Doxorubicin]", "values": [
      {"measurement": "IC50", "setting": "BT474 [1]", "value": "0.399 ± 0.079", "unit": "µM"},
      {"measurement": "inhibition of spheroid growth", "setting": "MCF-7 spheroids", "value": "significant inhibition of spheroidal tumor growth"},
      {"measurement": "IC50", "setting": "MCF-7 3D tumor spheroids", "value": "0.548 ± 0.125", "unit": "µM"},
      {"measurement": "total percentage of apoptosis", "setting": "Calu-3 [2]", "value": 16.83, "unit": "%"},
      {"measurement": "body weight loss", "setting": "Calu-3 bearing nude mice [3]; Dox-equivalent 6 mg kg−1 every four days, 38 days after tumor implantation", "value": "significant weight loss"},
      {"measurement": "histopathology of heart tissues", "setting": "Calu-3 bearing nude mice [3]; H&E, at 38 days, compared to control group", "value": "some amount of vascular degeneration"},
      {"measurement": "histopathology of liver and kidneys", "setting": "Calu-3 bearing nude mice [3]; H&E, at 38 days, compared to control group (PBS)", "value": "no apparent inflammatory reaction, structural modification, or pathological abnormalities"},
      {"measurement": "histopathology of spleen", "setting": "Calu-3 bearing nude mice [3]; H&E, at 38 days, compared with control group", "value": "loss of lymphoid blue matter and deposition of red matter"},
      {"measurement": "IC50", "setting": "[4]", "value": "0.17 ± 0.082", "unit": "µM"},
      {"measurement": "IC50", "setting": "BT474 3D tumor spheroids", "value": "0.845 ± 0.058", "unit": "µM"},
      {"measurement": "total percentage of apoptosis", "setting": "BT474 [5]", "value": 35.49, "unit": "%"},
      {"measurement": "IC50", "setting": "Calu-3 [6]", "value": "0.158 ± 0.075", "unit": "µM"},
      {"measurement": "mean tumor size at 38 days after implantation", "setting": "Calu-3 bearing nude mice [7]", "value": "68.26 ± 25.89", "unit": "mm^3"},
      {"measurement": "mean tumor weight at 38 days after implantation", "setting": "Calu-3 bearing nude mice [7]", "value": "162.8 ± 21.98", "unit": "mg"},
      {"measurement": "IC50", "setting": "[8]", "value": "0.745 ± 0.054", "unit": "µM"}
    ]}
  ]
}
